Experimental data as given in ChEMBL document CHEMBL2311298, “2H-chromene derivatives bearing thiazolidine-2,4-dione, rhodanine or hydantoin moieties as potential anticancer agents” (Eur J Med Chem, 2013).
pIC50: −log10 of the molar value.

What was measured:
MCF7 = assay: Anticancer activity against human MCF7 cells assessed as cell viability after 72 hrs by MTT reduction assay; type: functional, cell-based; conditions: MCF7, 72 h
Summary of the method: (§1)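 Cells grown in RPMI 1640 with 10% FBS, 100 units/ml penicillin-G and streptomycin, 37 °C, 5% CO2. A549, MCF-7 and NIH/3T3 grown as monolayers, K562 and MOLT-4 in suspension. Seeding densities (cells/ml): A549 40,000, K562 40,000, MCF-7 30,000, MOLT-4 40,000, NIH/3T3 50,000. Overnight at 37 °C, then 3-4 concentrations added.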

MOLT-4 [1] = assay: Anticancer activity against human MOLT4 cells assessed as cell viability at 50 uM after 72 hrs by trypan blue exclusion assay; type: functional; conditions: MOLT-4, 72 h, read-out: Activity
Summary of the method: (§2)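 MOLT-4 cells in RPMI 1640 with 10% FBS, grown in suspension at 37 °C, 5% CO2. Cells exposed for 72 h as in the MTT assay, with each compound at a single concentration. Suspension mixed 1:1 with trypan blue. Clear (viable) and blue cells counted on a hemocytometer. Percent viable cells expressed relative to control wells.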

MOLT-4 [2] = assay: Anticancer activity against human MOLT4 cells assessed as cell viability after 72 hrs by MTT reduction assay; type: functional, cell-based; conditions: MOLT-4, 72 h; summary of the method: as §1
K562 = assay: Anticancer activity against human K562 cells assessed as cell viability after 72 hrs by MTT reduction assay; type: functional, cell-based; conditions: K562, 72 h; summary of the method: as §1
NIH3T3 = assay: Anticancer activity against mouse NIH/3T3 cells assessed as cell viability after 72 hrs by MTT reduction assay; type: cell-based; conditions: NIH3T3, 72 h; summary of the method: as §1
A549 = assay: Anticancer activity against human A549 cells assessed as cell viability after 72 hrs by MTT reduction assay; type: functional, cell-based; conditions: A549, 72 h; summary of the method: as §1
MOLT-4 [3] = assay: Anticancer activity against human MOLT4 cells assessed as cell viability at 40 uM after 72 hrs by trypan blue exclusion assay; type: functional; conditions: MOLT-4, 72 h, read-out: Activity; summary of the method: as §2
MOLT-4 [4] = assay: Anticancer activity against human MOLT4 cells assessed as cell viability at 75 uM after 72 hrs by trypan blue exclusion assay; type: functional; conditions: MOLT-4, 72 h, read-out: Activity; summary of the method: as §2
MOLT-4 [5] = assay: Anticancer activity against human MOLT4 cells assessed as cell viability at 10 uM after 72 hrs by trypan blue exclusion assay; type: functional; conditions: MOLT-4, 72 h, read-out: Activity; summary of the method: as §2
MOLT-4 [6] = assay: Anticancer activity against human MOLT4 cells assessed as cell viability at 100 uM after 72 hrs by trypan blue exclusion assay; type: functional; conditions: MOLT-4, 72 h, read-out: Activity; summary of the method: as §2
MOLT-4 [7] = assay: Anticancer activity against human MOLT4 cells assessed as cell viability at 20 uM after 72 hrs by trypan blue exclusion assay; type: functional; conditions: MOLT-4, 72 h, read-out: Activity; summary of the method: as §2
MOLT-4 [8] = assay: Anticancer activity against human MOLT4 cells assessed as cell viability at 65 uM after 72 hrs by trypan blue exclusion assay; type: functional; conditions: MOLT-4, 72 h, read-out: Activity; summary of the method: as §2
MOLT-4 [9] = assay: Anticancer activity against human MOLT4 cells assessed as cell viability at 25 uM after 72 hrs by trypan blue exclusion assay; type: functional; conditions: MOLT-4, 72 h, read-out: Activity; summary of the method: as §2

SMILES | pIC50 (MCF7) | pIC50 (MOLT-4 [2]) | pIC50 (K562) | pIC50 (A549) | viability at 50 µM (MOLT-4 [1]) | pIC50 (NIH3T3) | viability at 40 µM (MOLT-4 [3]) | viability at 75 µM (MOLT-4 [4]) | viability at 10 µM (MOLT-4 [5]) | viability at 100 µM (MOLT-4 [6]) | viability at 20 µM (MOLT-4 [7]) | viability at 65 µM (MOLT-4 [8]) | viability at 25 µM (MOLT-4 [9])
O=C1NC(=S)S/C1=C\C1=Cc2ccccc2OC1 | 4.16 | 4.28 | 4.26 | 4.14 | 49.3% | 4.14 | – | – | – | – | – | – | –
O=C(O)CN1C(=O)/C(=C/C2=Cc3ccccc3OC2)SC1=S | < 4.00 | < 4.00 | < 4.00 | < 4.00 | – | – | – | – | – | – | – | – | –
CCN1C(=O)S/C(=C\C2=Cc3ccccc3OC2)C1=O | < 3.70 | < 3.70 | < 3.70 | < 3.70 | – | – | – | – | – | – | – | – | –
O=C(O)CN1C(=O)/C(=C/C2=Cc3cc(Br)ccc3OC2)SC1=S | < 4.60 | < 4.60 | < 4.60 | < 4.60 | – | – | – | – | – | – | – | – | –
CCN1C(=O)S/C(=C\C2=Cc3cccc(OC)c3OC2)C1=O | 4.05 | 4.88 | 4.04 | < 3.70 | – | 4.12 | – | – | 53.2% | – | – | – | –
COc1cccc2c1OCC(/C=C1\SC(=S)N(CC(=O)O)C1=O)=C2 | < 3.70 | < 3.70 | < 3.70 | < 3.70 | – | – | – | – | – | – | – | – | –
CN1C(=N)NC(=O)/C1=C/C1=Cc2ccccc2OC1 | 3.83 | 4.14 | 4.02 | 4.05 | – | 3.98 | – | 49.5% | – | – | – | – | –
CN1C(=O)S/C(=C\C2=Cc3ccccc3OC2)C1=O | < 4.00 | < 4.00 | < 4.00 | < 4.00 | – | – | – | – | – | – | – | – | –
O=C1NC(=O)/C(=C/C2=Cc3ccccc3OC2)S1 | 4.00 | 4.00 | 4.00 | 3.72 | – | < 3.70 | – | – | – | 53.4% | – | – | –
CC1Oc2ccc(Br)cc2C=C1/C=C1\SC(=O)NC1=O (racemic) | 4.17 | 4.19 | 4.11 | 4.18 | – | 4.25 | – | – | – | – | – | 53.3% | –
CC1Oc2ccc(Br)cc2C=C1/C=C1/C(=O)NC(=N)N1C (racemic) | 4.07 | 4.25 | 4.29 | 3.92 | 54.3% | 4.06 | – | – | – | – | – | – | –
CC1Oc2ccc(Br)cc2C=C1/C=C1\SC(=O)N(C)C1=O (racemic) | < 4.30 | < 4.30 | < 4.30 | < 4.30 | – | – | – | – | – | – | – | – | –
CCN1C(=O)S/C(=C\C2=Cc3cc(Br)ccc3OC2C)C1=O (racemic) | < 4.00 | < 4.00 | < 4.00 | < 4.00 | – | – | – | – | – | – | – | – | –
CC1Oc2ccc(Br)cc2C=C1/C=C1\SC(=S)N(CC(=O)O)C1=O (racemic) | < 4.30 | < 4.30 | < 4.30 | < 4.30 | – | – | – | – | – | – | – | – | –

More lines, in order of rising pIC50 (MCF7), values ahead:

pIC50 (MCF7) | pIC50 (MOLT-4 [2]) | pIC50 (K562) | pIC50 (A549) | SMILES | viability at 50 µM (MOLT-4 [1]) | pIC50 (NIH3T3) | viability at 40 µM (MOLT-4 [3]) | viability at 75 µM (MOLT-4 [4]) | viability at 10 µM (MOLT-4 [5]) | viability at 100 µM (MOLT-4 [6]) | viability at 20 µM (MOLT-4 [7]) | viability at 65 µM (MOLT-4 [8]) | viability at 25 µM (MOLT-4 [9])
4.24 | 4.26 | 4.30 | 4.10 | O=C1NC(=O)/C(=C/C2=Cc3cc(Br)ccc3OC2)S1 | 52.7% | 4.25 | – | – | – | – | – | – | –
4.29 | 4.11 | 4.10 | 4.71 | O=C1NC(=O)/C(=C/C2=Cc3cc(Br)ccc3OC2)N1 | – | 4.44 | – | 60.1% | – | – | – | – | –
4.39 | 4.42 | 4.47 | 4.29 | O=C1NC(=S)S/C1=C\C1=Cc2cc(Br)ccc2OC1 | – | 4.56 | 46.7% | – | – | – | – | – | –
4.70 | 4.69 | 4.50 | 4.32 | CC1Oc2ccc(Br)cc2C=C1/C=C1\SC(=S)NC1=O (racemic) | – | 4.54 | – | – | – | – | 53.1% | – | –
4.82 | 4.61 | 4.97 | 4.76 | CC1Oc2ccc(Br)cc2C=C1/C=C1\NC(=O)NC1=O (racemic) | – | 4.60 | – | – | – | – | – | – | 41.3%
5.09 | 4.67 | 4.25 | 4.53 | O=C1NC(=O)/C(=C/C2=Cc3ccccc3OC2)N1 | – | 3.74 | – | – | – | – | 53.3% | – | –
